Assay results taken from ChEMBL document CHEMBL2407048, “Novel synthetic acridine derivatives as potent DNA-binding and apoptosis-inducing antitumor agents” (Bioorg Med Chem, 2013).
Activity calls are given as the source filed them. The calls are words filed in the database; no cut-off is given here.

What was measured:
[1] = test system: K562; assay: Induction of apoptosis in human K562 cells assessed as decrease in BCL-XL level at 2.5 uM after 48 hrs by Western blot analysis; type: functional, cell-based
How it was run: (§1)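 K562 cells in 6 cm dishes treated 48 h at several concentrations, then lysed on ice 0.5 h and spun at 20,000g. Protein measured by BCA, run on 15% SDS-PAGE and transferred to PVDF. Membrane blocked in 5% BSA/TBS with Na₃VO₄ and NaF, primary antibody 2 h at room temperature, chemiluminescent detection of cleaved caspase-3/7/9, BAX and BCL-XL.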

[2] = test system: K562; assay: Induction of apoptosis in human K562 cells assessed as increase in Bax level at 2.5 uM after 48 hrs by Western blot analysis; type: functional, cell-based; how it was run: as §1
[3] = test system: K562; assay: Induction of apoptosis in human K562 cells assessed as activation of caspase-9 after 48 hrs by Western blot analysis; type: functional, cell-based; how it was run: as §1
[4] = test system: K562; assay: Induction of apoptosis in human K562 cells assessed as caspase-7 cleavage at 2.5 uM after 48 hrs by Western blot analysis; type: functional, cell-based; how it was run: as §1
[5] = test system: K562; assay: Induction of apoptosis in human K562 cells assessed as caspase-3 cleavage at 2.5 uM after 48 hrs by Western blot analysis; type: functional, cell-based; how it was run: as §1
[6] = test system: K562; assay: Induction of apoptosis in human K562 cells after 48 hrs by annexin V-FITC/propidium iodide staining-based flow cytometric analysis; type: functional, cell-based
[7] = test system: K562; assay: Induction of apoptosis in human K562 cells assessed as early apoptotic cells at 2.5 uM after 48 hrs by annexin V-FITC/propidium iodide staining-based flow cytometric analysis (reference value: 2.1%); type: functional
[8] = test system: K562; assay: Induction of apoptosis in human K562 cells assessed as early apoptotic cells at 1 uM after 48 hrs by annexin V-FITC/propidium iodide staining-based flow cytometric analysis (reference value: 2.1%); type: functional
[9] = test system: K562; assay: Induction of apoptosis in human K562 cells assessed as early apoptotic cells at 0.5 uM after 48 hrs by annexin V-FITC/propidium iodide staining-based flow cytometric analysis (reference value: 2.1%); type: functional
[10] = test system: K562; assay: Induction of apoptosis in human K562 cells assessed as late apoptotic cells at 2.5 uM after 48 hrs by annexin V-FITC/propidium iodide staining-based flow cytometric analysis (reference value: 1.22%); type: functional
[11] = test system: K562; assay: Induction of apoptosis in human K562 cells assessed as late apoptotic cells at 1 uM after 48 hrs by annexin V-FITC/propidium iodide staining-based flow cytometric analysis (reference value: 1.22%); type: functional
[12] = test system: K562; assay: Induction of apoptosis in human K562 cells assessed as late apoptotic cells at 0.5 uM after 48 hrs by annexin V-FITC/propidium iodide staining-based flow cytometric analysis (reference value: 1.22%); type: functional
[13] = molecular target: T1, DNA topoisomerase 1 (Homo sapiens) (UniProt P11387); assay: Inhibition of human recombinant DNA topoisomerase-1 assessed as relaxation of pBR322 DNA at 25 uM after 30 mins by agarose gel electrophoresis
T1 sequence (whole entry): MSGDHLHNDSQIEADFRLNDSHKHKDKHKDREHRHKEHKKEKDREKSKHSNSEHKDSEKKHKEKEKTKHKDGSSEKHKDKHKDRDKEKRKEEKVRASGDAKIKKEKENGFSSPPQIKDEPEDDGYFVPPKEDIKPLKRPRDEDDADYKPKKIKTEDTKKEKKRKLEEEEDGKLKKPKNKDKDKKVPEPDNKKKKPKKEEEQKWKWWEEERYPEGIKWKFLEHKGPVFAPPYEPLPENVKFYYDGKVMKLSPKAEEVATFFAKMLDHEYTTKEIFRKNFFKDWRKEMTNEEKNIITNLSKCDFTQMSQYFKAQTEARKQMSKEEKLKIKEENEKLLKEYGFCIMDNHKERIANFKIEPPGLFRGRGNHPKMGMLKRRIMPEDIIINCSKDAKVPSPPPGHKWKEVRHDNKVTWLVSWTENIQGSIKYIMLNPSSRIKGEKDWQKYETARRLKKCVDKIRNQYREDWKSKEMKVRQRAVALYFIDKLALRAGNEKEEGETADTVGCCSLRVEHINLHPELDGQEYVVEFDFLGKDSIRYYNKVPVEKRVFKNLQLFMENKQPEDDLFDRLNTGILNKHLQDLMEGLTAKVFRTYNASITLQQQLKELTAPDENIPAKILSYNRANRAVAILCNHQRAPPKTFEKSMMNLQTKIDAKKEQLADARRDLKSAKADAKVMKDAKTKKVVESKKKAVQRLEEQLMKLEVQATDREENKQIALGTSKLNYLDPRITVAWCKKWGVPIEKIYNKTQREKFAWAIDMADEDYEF

[14] = test system: DNA; assay: Binding affinity to calf thymus DNA at 40 to 80 uM by CD spectra analysis; type: nucleic-acid assay; details: Bos taurus
How it was run: (§2)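 CD spectra of ct DNA (40 μM) with compound at 0, 40 or 80 μM, in 10 mM Tris/10 mM NaCl pH 7.0, at room temperature in a 0.1 cm quartz cell. Each spectrum is the average of three scans with the buffer scan subtracted.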

[15] = test system: DNA; assay: Effect on calf thymus DNA conformation at 40 to 80 uM by CD spectra analysis; type: nucleic-acid assay; details: Bos taurus; how it was run: as §2
[16] = test system: DNA; assay: Binding affinity to calf thymus DNA after 5 mins by UV-vis absorption spectroscopic analysis; type: nucleic-acid assay; details: Bos taurus
How it was run: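 ct DNA (purity A260:A280 1.86; concentration per mole phosphate from ε260 6600 M⁻¹ cm⁻¹) titrated into 50 μM compound in 10 mM Tris, 10 mM NaCl, pH 7.0. DNA 0–10 μM. Incubated 5 min, UV-vis absorption recorded in a 1.0 cm quartz cell. Kb taken as the slope-to-intercept ratio of [DNA]/(εa−εf) plotted against [DNA].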

[17] = test system: DNA; assay: Binding affinity to calf thymus DNA by fluorescence spectroscopic analysis; type: nucleic-acid assay; details: Bos taurus
How it was run: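 Compound at 50 μM final in Tris–HCl buffer pH 7.0 (10 mM Tris, 10 mM NaCl), titrated with ct DNA at 0 to 6 μM final. Emission excited at 420 nm with a xenon arc lamp. Quenching constant Kq derived from a Stern–Volmer plot, F0/F = 1 + Kq[Q].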

[18] = test system: HepG2; assay: Cytotoxicity against human HepG2 cells assessed as growth inhibition after 48 hrs by MTT assay; type: functional, cell-based; details: HepG2, 48 h
How it was run: (§3)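 K562 (RPMI-1640) or HepG-2 (DMEM) cells in 10% FBS with penicillin/streptomycin at 37 °C, 5% CO₂. Seeded at 1.5×10^5 cells/mL and treated 48 h at various concentrations. MTT (5 mg/mL) added for 4 h, formazan dissolved in DMSO, absorbance read at 490 nm. IC50 reported.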

[19] = test system: K562; assay: Cytotoxicity against human K562 cells assessed as growth inhibition after 48 hrs by MTT assay; type: functional, cell-based; details: K562, 48 h; how it was run: as §3

SMILES | Kq [17] | IC50 [18] [µM] | IC50 [19] [µM] | further results
O=C(Nc1c2ccccc2nc2ccccc12)c1ccccc1 | < 1 ×10⁴ /M | > 50 | > 50 | 
Cc1cccc2c(NCc3ccccc3)c3ccccc3nc12 | 6.22 ×10⁴ /M | 3.64 | 4.86 | inhibition [13]: Active
c1ccc(CNc2c3ccccc3nc3ccccc23)cc1 | 3.71 ×10⁴ /M | 6.07 | 5.24 | inhibition [13]: Active
Clc1ccc2c(NCc3ccccc3)c3ccccc3nc2c1 | 1.33 ×10⁴ /M | 11.6 | 9.24 | 
Cc1ccc(NC(=O)c2ccc(CN3CCN(C)CC3)cc2)cc1Nc1nccc(-c2cccnc2)n1 [IMATINIB] |  |  | 0.47 | 
c1ccc(COc2c3ccccc3nc3ccccc23)cc1 | < 1 ×10⁴ /M | > 50 | > 50 | 
COc1cc2c(c(OC)c1OC)-c1ccc(OC)c(=O)cc1[C@@H](NC(C)=O)CC2 [COLCHICINE] |  | 1.8 |  | 

Second part, led by results:

Kq [17] | SMILES | IC50 [18] [µM] | IC50 [19] [µM] | further results
3.5 ×10⁵ /M | COc1ccc2nc3ccccc3c(NCc3ccccc3)c2c1 | 0.89 | 0.54 | Activity [1]: Active; Activity [2]: Active; Activity [3]: Dose-dependent effect; Activity [4]: Active; Activity [5]: Active; Activity [6]: Dose-dependent effect; Activity [7]: 40.44%; Activity [8]: 37.09%; Activity [9]: 7.23%; Activity [10]: 32.71%; Activity [11]: 18.42%; Activity [12]: 2%; inhibition [13]: Active; Activity [14]: Active; Activity [15]: inactive; Kb [16]: 1.42 ×10⁵ /M
1.11 ×10⁵ /M | COc1cc(C)c2nc3cc(Cl)ccc3c(NCc3ccccc3)c2c1 | 6.05 | 3.09 | 
1.19 ×10⁵ /M | COc1ccc2nc3cc(Cl)ccc3c(NCCc3ccccc3)c2c1 | 2.19 | 0.65 | 
1.05 ×10⁵ /M | COc1ccc2nc3cc(Cl)ccc3c(NCCCc3ccccc3)c2c1 | 3.26 | 2.2 | 
1.97 ×10⁵ /M | COc1ccc2nc3cc(Cl)ccc3c(NCc3ccccc3)c2c1 | 1.4 | 0.65 | 
